≈ marks a conversion by molar mass, not a printed value. Calls of active or inactive are those of the source. The rule behind the calls is not given here.
How the values were obtained:
[1] = tested on: HT-1080; experiment: Cytotoxicity against human HT1080 cells after 72 hrs by MTT assay; assay type: functional; conditions: for CC50: HT-1080, 72 h, read-out: TD50 (the source's name)
How it was run: (§1)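 Cells from passages 1–4 after thawing, seeded at about 2–5·10⁴ cells/mL with compounds added immediately. Incubation 72 h, 37 °C, 5% CO₂. MTT read-out: medium replaced with fresh medium containing 10 mM HEPES, MTT (2 mg/mL in HBSS) added for 3 h. Dissolved in DMSO plus glycine buffer pH 10.5, absorbance 540 nm. TD50 = concentration giving 50% cell kill, averaged from CV and MTT.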

[2] = tested on: MG-22A; experiment: Cytotoxicity against mouse MG-22A cells after 72 hrs by MTT assay; assay type: functional; conditions: for CC50: read-out: TD50 (the source's name); how it was run: as §1
[3] = tested on: HT-1080; experiment: Induction of apoptosis in human HT1080 cells assessed as change in cell morphology after 72 hrs by acridine orange staining based fluorescence microscopic analysis; assay type: functional
How it was run: (§2)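 Adherent cells treated 72 h, 37 °C, 5% CO₂, in 96-well plates. Stained 2 min with acridine orange 10 μg/mL in PBS pH 7.4, washed once with PBS, then viewed in PBS by inverted fluorescence microscopy. Chromatin condensation shown by DNA staining: living cells green, apoptotic cells orange/yellow, necrotic cells red.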

[4] = tested on: MG-22A; experiment: Cytotoxicity against mouse MG-22A cells assessed as nitric oxide concentration at 100 ug/ml after 72 hrs by crystal violet coloration assay (reference value: 100%); assay type: functional
[5] = (§3) Cytotoxicity against mouse NIH/3T3 cells after 72 hrs by MTT assay; assay type: cell-based, NIH3T3; conditions: NIH/3T3 cells, read-out: TD50; how it was run: as §1
[6] = tested on: HT-1080; experiment: Cytotoxicity against human HT1080 cells assessed as nitric oxide concentration at 100 ug/ml after 72 hrs by crystal violet coloration assay (reference value: 100%); assay type: functional
[7] = tested on: NIH3T3; experiment: as §3; assay type: cell-based; conditions: nih3t3, 72 h; how it was run: as §1
[8] = tested on: NIH3T3; experiment: Induction of apoptosis in mouse NIH/3T3 cells after 72 hrs by acridine orange staining based fluorescence microscopic analysis; assay type: cell-based; conditions: nih3t3, 72 h; how it was run: as §2
[9] = tested on: HT-1080; experiment: Induction of apoptosis in human HT1080 cells assessed as change in cell phenotype after 72 hrs by acridine orange staining based fluorescence microscopic analysis; assay type: functional; how it was run: as §2
[10] = tested on: HT-1080; experiment: Induction of mitochondria mediated apoptosis in human HT1080 cells assessed as change in cell phenotype after 72 hrs by acridine orange staining based fluorescence microscopic analysis; assay type: functional; how it was run: as §2
[11] = tested on: HT-1080; experiment: Induction of apoptosis in human HT1080 cells assessed as nucleus fragmentation after 72 hrs by acridine orange staining based fluorescence microscopic analysis; assay type: functional, cell-based; how it was run: as §2

Compound	CC50 [1] [µg/mL]	CC50 [2] [µg/mL]	Activity [3]	Activity [4] [%]	CC50 at 72 h [5] [µg/mL]	Activity [6] [%]	Activity [1]	Activity [2]	Activity [7]	Activity [8]	Activity [9]	Activity [10]	Activity [11]
O=c1c2[se]c3ccccc3c2nc2sc3ccccc3n12	8.5 (≈ 23.9 µM)	9.5 (≈ 26.7 µM)	Active	3	27 (≈ 76 µM)	2							
CCOC(=O)c1[se]c2ccccc2c1-c1cc(F)c(F)c(F)c1		81.5 (≈ 213 µM)		12	100 (≈ 261 µM)	6	inactive						
CCOC(=O)c1[se]c2ccccc2c1Sc1ncccn1				7	840 (≈ 2310 µM)	8	inactive	inactive					
CCOC(=O)c1[se]c2ccccc2c1-c1ccc(C)s1	16 (≈ 45.8 µM)	19.5 (≈ 55.8 µM)		350	15 (≈ 42.9 µM)	350							
O=c1c2[se]c3ccccc3c2nc2cnccn12				7	27 (≈ 89.9 µM)	2	inactive	inactive					
CCOC(=O)c1[se]c2ccccc2c1-c1ccc(OC(C)C)cc1				15		9	inactive	inactive	Non-toxic				
O=c1c2[se]c3ccccc3c2nc2ccccn12	3 (≈ 10 µM)	3 (≈ 10 µM)		7	31 (≈ 104 µM)	5				Toxic	Active		
CCOC(=O)c1[se]c2ccccc2c1-c1ccc(C#N)cc1				7	684 (≈ 1930 µM)	8	inactive	inactive					
O=c1c2[se]c3ccccc3c2nc2c3ncccc3ccn12				3	56 (≈ 160 µM)	20	inactive	inactive					
O=c1c2[se]c3ccccc3c2nc2c(Cl)cc(C(F)(F)F)cn12	3.5 (≈ 8.71 µM)	2.75 (≈ 6.85 µM)		8	31 (≈ 77.2 µM)	2						Active	
CCOC(=O)c1[se]c2ccccc2c1-c1ccccc1	65 (≈ 197 µM)			23	16 (≈ 48.6 µM)	25		inactive					
CCOC(=O)c1[se]c2ccccc2c1Nc1cccnc1				9	1000 (≈ 2900 µM)	12	inactive	inactive					
CCOC(=O)c1[se]c2ccccc2c1C#Cc1ccccc1	76 (≈ 215 µM)	87 (≈ 246 µM)		10	614 (≈ 1740 µM)	15							
CCOC(=O)c1[se]c2ccccc2c1C#CC1=CCCCC1	32.5 (≈ 91 µM)	32 (≈ 89.6 µM)		200	120 (≈ 336 µM)	200							
CCOC(=O)c1[se]c2ccccc2c1-c1ccsc1				14	31 (≈ 92.5 µM)	13	inactive	inactive					
O=c1c2[se]c3ccccc3c2nc2ccc(Cl)cn12	3 (≈ 8.99 µM)	3 (≈ 8.99 µM)		40	32 (≈ 95.9 µM)	3				Toxic			Active
CCOC(=O)c1[se]c2ccccc2c1Br		40.5 (≈ 122 µM)		40	896 (≈ 2700 µM)	14	inactive						
Cc1csc2nc3c([se]c4ccccc43)c(=O)n12				4	21 (≈ 65.8 µM)	2	inactive	inactive					

Reference: ChEMBL document CHEMBL1811830, “Synthesis, structure and cytotoxicity of 3-C, N, S, Se substituted benzo[b]selenophene derivatives” (Eur J Med Chem, 2011)
